# What was measured:
# [1] = test system: Tyrosine-protein kinase ABL1 (Homo sapiens), P00519 [E255K]; assay: Binding affinity to human phosphorylated ABL1 E255K mutant (S229 to K512 residues) expressed in mammalian expression system assessed as residual binding level at 1 uM by Kinomescan method relative to control
# Summary of the method: (§1)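 Kinome-wide selectivity panel run by the KINOMEscan method, with the test compound at a single concentration of 1 μM. Wild-type and mutant kinases were profiled in the same screen.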
# [2] = biological target: Citron Rho-interacting kinase (Homo sapiens) (UniProt O14578); assay: Binding affinity to wild-type human partial length CIT (M68 to E432 residues) expressed in bacterial expression system assessed as residual binding level at 1 uM by Kinomescan method relative to control
# Chain of Citron Rho-interacting kinase (Homo sapiens) (O14578 whole entry, the tested form may be a part): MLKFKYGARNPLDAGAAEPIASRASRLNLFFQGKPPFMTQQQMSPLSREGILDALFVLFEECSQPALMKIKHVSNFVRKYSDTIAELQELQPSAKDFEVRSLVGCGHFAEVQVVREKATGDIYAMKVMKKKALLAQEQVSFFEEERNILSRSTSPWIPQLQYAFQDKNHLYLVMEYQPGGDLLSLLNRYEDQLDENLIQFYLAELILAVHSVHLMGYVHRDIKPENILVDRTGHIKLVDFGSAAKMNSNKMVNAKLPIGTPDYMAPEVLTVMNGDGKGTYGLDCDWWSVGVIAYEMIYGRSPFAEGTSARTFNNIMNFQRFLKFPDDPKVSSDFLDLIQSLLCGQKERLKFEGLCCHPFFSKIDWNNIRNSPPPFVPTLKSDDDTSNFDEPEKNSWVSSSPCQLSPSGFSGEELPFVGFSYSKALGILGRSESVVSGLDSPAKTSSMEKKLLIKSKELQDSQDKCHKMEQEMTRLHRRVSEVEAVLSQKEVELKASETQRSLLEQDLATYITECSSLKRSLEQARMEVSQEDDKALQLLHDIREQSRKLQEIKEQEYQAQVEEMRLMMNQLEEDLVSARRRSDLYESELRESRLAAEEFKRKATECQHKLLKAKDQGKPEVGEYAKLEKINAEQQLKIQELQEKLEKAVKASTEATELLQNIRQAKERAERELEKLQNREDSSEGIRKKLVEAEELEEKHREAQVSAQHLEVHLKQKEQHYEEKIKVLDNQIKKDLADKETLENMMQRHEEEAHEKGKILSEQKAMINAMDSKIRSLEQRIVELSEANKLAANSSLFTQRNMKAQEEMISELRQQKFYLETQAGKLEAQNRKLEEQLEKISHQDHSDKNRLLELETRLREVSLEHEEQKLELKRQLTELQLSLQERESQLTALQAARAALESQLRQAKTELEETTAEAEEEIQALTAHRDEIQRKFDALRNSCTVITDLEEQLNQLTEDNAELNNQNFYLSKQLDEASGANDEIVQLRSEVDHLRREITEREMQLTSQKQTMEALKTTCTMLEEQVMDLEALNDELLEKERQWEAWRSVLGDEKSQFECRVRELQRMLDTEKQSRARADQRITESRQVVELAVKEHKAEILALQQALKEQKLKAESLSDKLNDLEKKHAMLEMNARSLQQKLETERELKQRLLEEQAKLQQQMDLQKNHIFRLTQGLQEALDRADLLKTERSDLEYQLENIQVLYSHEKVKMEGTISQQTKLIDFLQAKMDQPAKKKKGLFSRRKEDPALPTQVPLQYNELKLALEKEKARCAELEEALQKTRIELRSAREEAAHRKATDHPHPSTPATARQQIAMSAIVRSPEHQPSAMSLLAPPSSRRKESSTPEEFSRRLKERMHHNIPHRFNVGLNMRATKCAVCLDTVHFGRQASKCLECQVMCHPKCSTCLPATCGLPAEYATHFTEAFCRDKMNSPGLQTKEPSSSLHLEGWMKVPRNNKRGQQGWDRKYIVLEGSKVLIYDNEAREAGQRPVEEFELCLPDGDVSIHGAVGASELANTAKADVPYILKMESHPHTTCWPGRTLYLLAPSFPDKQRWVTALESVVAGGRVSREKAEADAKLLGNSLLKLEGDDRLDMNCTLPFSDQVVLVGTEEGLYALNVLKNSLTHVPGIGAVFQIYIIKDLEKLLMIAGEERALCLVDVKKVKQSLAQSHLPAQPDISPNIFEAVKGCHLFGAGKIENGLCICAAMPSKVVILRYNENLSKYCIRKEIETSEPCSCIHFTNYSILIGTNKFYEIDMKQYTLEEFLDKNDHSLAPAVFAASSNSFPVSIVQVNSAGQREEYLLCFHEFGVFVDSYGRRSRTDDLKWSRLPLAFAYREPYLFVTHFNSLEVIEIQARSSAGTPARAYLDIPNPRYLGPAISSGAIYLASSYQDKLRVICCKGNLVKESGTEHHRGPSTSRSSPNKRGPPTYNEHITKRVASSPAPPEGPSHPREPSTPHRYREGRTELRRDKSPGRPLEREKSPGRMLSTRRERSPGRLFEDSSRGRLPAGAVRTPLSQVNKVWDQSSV
# Activated CDC42 kinase 1 = Activated CDC42 kinase 1 (Homo sapiens, UniProt Q07912); assay: Inhibition of recombinant GST-tagged human TNK2 catalytic/cytoplasmic domain (110 to 476 residues) expressed in baculovirus expression system by LanthaScreen assay
# Chain of Activated CDC42 kinase 1 (Q07912 whole entry, the tested form may be a part): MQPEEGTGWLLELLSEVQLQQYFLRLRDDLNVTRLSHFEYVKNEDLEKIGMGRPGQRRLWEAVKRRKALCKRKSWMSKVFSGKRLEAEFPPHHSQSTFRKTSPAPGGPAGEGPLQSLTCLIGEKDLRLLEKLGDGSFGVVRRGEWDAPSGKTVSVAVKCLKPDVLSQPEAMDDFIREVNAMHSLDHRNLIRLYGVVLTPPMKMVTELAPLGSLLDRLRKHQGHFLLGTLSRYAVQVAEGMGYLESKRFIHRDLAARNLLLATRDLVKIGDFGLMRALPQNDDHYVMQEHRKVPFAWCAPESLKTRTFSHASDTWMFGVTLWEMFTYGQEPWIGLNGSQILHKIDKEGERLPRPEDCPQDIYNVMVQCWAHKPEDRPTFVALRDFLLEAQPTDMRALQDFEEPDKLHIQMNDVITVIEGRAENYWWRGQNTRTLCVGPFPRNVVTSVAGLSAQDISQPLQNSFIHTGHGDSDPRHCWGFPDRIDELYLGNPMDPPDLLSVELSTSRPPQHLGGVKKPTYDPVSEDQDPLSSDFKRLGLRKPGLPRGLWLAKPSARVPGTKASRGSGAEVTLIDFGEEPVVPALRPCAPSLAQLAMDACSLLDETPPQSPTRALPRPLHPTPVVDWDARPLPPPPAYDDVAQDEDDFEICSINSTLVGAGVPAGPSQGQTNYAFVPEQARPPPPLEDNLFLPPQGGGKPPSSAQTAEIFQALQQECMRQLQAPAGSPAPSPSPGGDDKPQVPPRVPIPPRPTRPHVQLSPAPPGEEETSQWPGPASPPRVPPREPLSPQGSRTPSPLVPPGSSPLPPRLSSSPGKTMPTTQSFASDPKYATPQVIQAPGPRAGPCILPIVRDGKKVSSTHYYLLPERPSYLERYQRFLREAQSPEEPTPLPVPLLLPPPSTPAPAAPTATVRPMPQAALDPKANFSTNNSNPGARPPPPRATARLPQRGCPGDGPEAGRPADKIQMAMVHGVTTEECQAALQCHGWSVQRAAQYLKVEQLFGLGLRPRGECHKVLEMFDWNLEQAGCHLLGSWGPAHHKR
# [3] = test system: Leucine-rich repeat serine/threonine-protein kinase 2 (Homo sapiens), Q5S007 [G2019S]; assay: Binding affinity to human partial length LRRK2 G2019S mutant (H970 to E2527 residues) expressed in mammalian expression system assessed as residual binding level at 1 uM by Kinomescan method relative to control; summary of the method: as §1
# [4] = biological target: Phosphatidylinositol 4-phosphate 5-kinase type-1 gamma (Homo sapiens) (UniProt O60331); assay: Binding affinity to wild-type human partial length PIP5K1C (M1 to T668 residues) expressed in mammalian expression system assessed as residual binding level at 1 uM by Kinomescan method relative to control
# [5] = biological target: Serine/threonine-protein kinase RIO3 (Homo sapiens) (UniProt O14730); assay: Binding affinity to wild-type human full length RIOK3 (M1 to E519 residues) expressed in bacterial expression system assessed as residual binding level at 1 uM by Kinomescan method relative to control
# Summary of the method: (§2)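 Single-point kinome-wide KINOMEscan binding panel, test compound at 1 μM, run by the provider's standard protocol.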
# [6] = test system: Tyrosine-protein kinase ABL1 (Homo sapiens), P00519 [H396P]; assay: Binding affinity to human non-phosphorylated ABL1 H396P mutant (S229 to K512 residues) expressed in mammalian expression system assessed as residual binding level at 1 uM by Kinomescan method relative to control; summary of the method: as §1
# [7] = test system: Hepatocyte growth factor receptor (Homo sapiens), P08581 [Y1235D]; assay: Binding affinity to human partial length MET Y1235D mutant (D1010 to S1367 residues) expressed in bacterial expression system assessed as residual binding level at 1 uM by Kinomescan method relative to control; summary of the method: as §1
# [8] = test system: Tyrosine-protein kinase ABL1 (Homo sapiens), P00519 [Q252H]; assay: Binding affinity to human phosphorylated ABL1 Q252H mutant expressed in mammalian expression system assessed as residual binding level at 1 uM by Kinomescan method relative to control; summary of the method: as §1
# [9] = biological target: Proto-oncogene tyrosine-protein kinase receptor Ret (Homo sapiens) (UniProt P07949); assay: Binding affinity to wild-type human partial length RET (E713 to D1014 residues) expressed in bacterial expression system assessed as residual binding level at 1 uM by Kinomescan method relative to control
# [10] = test system: Epidermal growth factor receptor (Homo sapiens), P00533 [UNDEFINED MUTATION]; assay: Binding affinity to human partial length EGFR S752-I759del mutant expressed in bacterial expression system assessed as residual binding level at 1 uM by Kinomescan method relative to control; summary of the method: as §1
# [11] = biological target: Testis-specific serine/threonine-protein kinase 1 (Homo sapiens) (UniProt Q9BXA7); assay: Binding affinity to wild-type human full length TSSK1B (M1 to Q367 residues) expressed in bacterial expression system assessed as residual binding level at 1 uM by Kinomescan method relative to control
# [12] = biological target: Phosphatidylinositol 4,5-bisphosphate 3-kinase catalytic subunit delta isoform (Homo sapiens) (UniProt O00329); assay: Binding affinity to wild-type human partial length PIK3CD (R108 to Q1044 residues) expressed in mammalian expression system assessed as residual binding level at 1 uM by Kinomescan method relative to control
# Chain of Phosphatidylinositol 4,5-bisphosphate 3-kinase catalytic subunit delta isoform (Homo sapiens) (O00329 whole entry, the tested form may be a part, canonical isoform): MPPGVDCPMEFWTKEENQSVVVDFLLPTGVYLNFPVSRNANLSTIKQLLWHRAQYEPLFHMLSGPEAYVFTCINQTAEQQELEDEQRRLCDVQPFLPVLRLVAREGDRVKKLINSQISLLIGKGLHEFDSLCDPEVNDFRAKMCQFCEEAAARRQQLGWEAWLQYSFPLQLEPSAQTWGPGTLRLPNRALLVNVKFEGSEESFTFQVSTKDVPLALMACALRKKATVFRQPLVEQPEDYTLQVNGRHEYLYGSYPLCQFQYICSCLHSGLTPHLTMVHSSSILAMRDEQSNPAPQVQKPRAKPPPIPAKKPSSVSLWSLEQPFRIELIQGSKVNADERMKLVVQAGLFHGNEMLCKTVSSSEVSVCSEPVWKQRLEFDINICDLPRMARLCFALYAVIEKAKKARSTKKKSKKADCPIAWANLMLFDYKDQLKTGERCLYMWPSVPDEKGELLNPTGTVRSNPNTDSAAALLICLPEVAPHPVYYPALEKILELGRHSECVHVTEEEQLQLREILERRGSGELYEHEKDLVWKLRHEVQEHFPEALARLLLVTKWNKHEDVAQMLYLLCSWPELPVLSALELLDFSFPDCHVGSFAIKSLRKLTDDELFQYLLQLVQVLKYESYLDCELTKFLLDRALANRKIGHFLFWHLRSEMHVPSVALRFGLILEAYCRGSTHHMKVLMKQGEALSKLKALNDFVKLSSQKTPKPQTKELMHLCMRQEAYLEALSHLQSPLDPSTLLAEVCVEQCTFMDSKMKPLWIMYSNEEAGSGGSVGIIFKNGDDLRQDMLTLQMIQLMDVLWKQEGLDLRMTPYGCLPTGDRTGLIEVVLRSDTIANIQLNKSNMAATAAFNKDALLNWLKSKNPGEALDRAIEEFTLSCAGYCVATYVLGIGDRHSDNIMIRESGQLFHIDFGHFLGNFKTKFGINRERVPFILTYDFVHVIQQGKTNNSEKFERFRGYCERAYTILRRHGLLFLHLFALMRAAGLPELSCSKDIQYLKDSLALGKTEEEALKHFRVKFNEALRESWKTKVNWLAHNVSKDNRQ
# [13] = biological target: cAMP-dependent protein kinase catalytic subunit alpha (Homo sapiens) (UniProt P17612); assay: Binding affinity to wild-type human partial length PKAC-alpha (G10 to F351 residues) expressed in bacterial expression system assessed as residual binding level at 1 uM by Kinomescan method relative to control
# [14] = test system: Phosphatidylinositol 4,5-bisphosphate 3-kinase catalytic subunit alpha isoform (Homo sapiens), P42336 [E545A]; assay: Binding affinity to human partial length PIK3CA E545A mutant (R108 to N1068 residues) expressed in mammalian expression system assessed as residual binding level at 1 uM by Kinomescan method relative to control
# [15] = biological target: Serine/threonine-protein kinase NLK (Homo sapiens) (UniProt Q9UBE8); assay: Binding affinity to wild-type human full length NLK (M13 to E527 residues) expressed in bacterial expression system assessed as residual binding level at 1 uM by Kinomescan method relative to control; summary of the method: as §2
# [16] = test system: Epidermal growth factor receptor (Homo sapiens), P00533 [G719S]; assay: Binding affinity to human partial length EGFR G719S mutant (R669 to V1011 residues) expressed in bacterial expression system assessed as residual binding level at 1 uM by Kinomescan method relative to control; summary of the method: as §1
# [17] = biological target: MAP/microtubule affinity-regulating kinase 3 (Homo sapiens) (UniProt P27448); assay: Binding affinity to wild-type human full length MARK3 (M1 to L729 residues) expressed in bacterial expression system assessed as residual binding level at 1 uM by Kinomescan method relative to control; summary of the method: as §2
# [18] = biological target: Activin receptor type-1 (Homo sapiens) (UniProt Q04771); assay: Binding affinity to wild-type human ACVR1 (C188 to C509 residues) expressed in bacterial expression system assessed as residual binding level at 1 uM by Kinomescan method relative to control
# Chain of Activin receptor type-1 (Homo sapiens) (Q04771 whole entry, the tested form may be a part): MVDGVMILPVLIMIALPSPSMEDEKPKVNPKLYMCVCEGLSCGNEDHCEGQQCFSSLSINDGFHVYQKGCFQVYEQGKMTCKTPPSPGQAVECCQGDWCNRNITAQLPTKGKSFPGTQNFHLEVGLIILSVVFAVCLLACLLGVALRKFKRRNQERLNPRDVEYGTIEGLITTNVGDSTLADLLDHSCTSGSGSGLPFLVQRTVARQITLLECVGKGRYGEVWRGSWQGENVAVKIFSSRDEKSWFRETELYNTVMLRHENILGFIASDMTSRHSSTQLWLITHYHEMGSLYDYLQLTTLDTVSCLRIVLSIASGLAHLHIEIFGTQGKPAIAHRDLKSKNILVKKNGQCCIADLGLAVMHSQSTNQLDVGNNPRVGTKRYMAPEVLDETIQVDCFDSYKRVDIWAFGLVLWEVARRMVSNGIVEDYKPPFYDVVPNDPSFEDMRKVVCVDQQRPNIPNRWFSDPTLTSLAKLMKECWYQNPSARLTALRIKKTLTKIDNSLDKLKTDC
# [19] = biological target: Serine/threonine-protein kinase LATS2 (Homo sapiens) (UniProt Q9NRM7); assay: Binding affinity to wild-type human partial length LATS2 (Q641 to V1088 residues) expressed in mammalian expression system assessed as residual binding level at 1 uM by Kinomescan method relative to control
# [20] = biological target: Dual specificity mitogen-activated protein kinase kinase 7 (Homo sapiens) (UniProt O14733); assay: Binding affinity to wild-type human full length MKK7 (M1 to R419 residues) expressed in mammalian expression system assessed as residual binding level at 1 uM by Kinomescan method relative to control; summary of the method: as §2
# [21] = biological target: Dual specificity protein kinase CLK3 (Homo sapiens) (UniProt P49761); assay: Binding affinity to wild-type human full length CLK3 (M1 to R490 residues) expressed in bacterial expression system assessed as residual binding level at 1 uM by Kinomescan method relative to control
# Chain of Dual specificity protein kinase CLK3 (Homo sapiens) (P49761 whole entry, looked up, the tested form may be a part): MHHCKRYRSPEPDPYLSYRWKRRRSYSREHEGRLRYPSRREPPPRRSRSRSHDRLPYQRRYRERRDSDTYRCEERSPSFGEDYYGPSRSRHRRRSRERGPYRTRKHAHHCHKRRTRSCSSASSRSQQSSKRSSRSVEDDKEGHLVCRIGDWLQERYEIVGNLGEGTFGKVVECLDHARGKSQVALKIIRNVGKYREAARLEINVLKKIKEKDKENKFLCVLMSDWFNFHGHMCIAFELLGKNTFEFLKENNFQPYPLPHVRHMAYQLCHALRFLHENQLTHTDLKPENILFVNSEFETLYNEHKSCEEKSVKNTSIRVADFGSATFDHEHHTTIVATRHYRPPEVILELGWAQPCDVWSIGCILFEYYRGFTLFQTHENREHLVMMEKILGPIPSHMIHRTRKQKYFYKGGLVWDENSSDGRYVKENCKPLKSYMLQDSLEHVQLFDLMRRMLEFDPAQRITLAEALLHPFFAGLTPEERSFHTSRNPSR
# [22] = biological target: Mitogen-activated protein kinase kinase kinase kinase 2 (Homo sapiens) (UniProt Q12851); assay: Binding affinity to wild-type human partial length MAP4K2 (M1 to G318 residues) expressed in mammalian expression system assessed as residual binding level at 1 uM by Kinomescan method relative to control
smiles,measurement,setting,value
C=CC(=O)Nc1cc(Nc2ncc(Cl)c(Nc3ccccc3S(=O)(=O)C(C)C)n2)c(OC)cc1N(C)CCN(C)C,Activity,[1],12%
same,Activity,[2],99%
same,IC50,Activated CDC42 kinase 1,13 nM
same,Activity,[3],0.95%
same,Activity,[4],98%
same,Activity,[5],93%
same,Activity,[6],2.3%
same,Activity,[7],62%
same,Activity,[8],2.8%
same,Activity,[9],13%
same,Activity,[10],2.4%
same,Activity,[11],12%
same,Activity,[12],75%
same,Activity,[13],100%
same,Activity,[14],83%
same,Activity,[15],55%
same,Activity,[16],0%
same,Activity,[17],33%
same,Activity,[18],9%
same,Activity,[19],74%
same,Activity,[20],77%
same,Activity,[21],23%
same,Activity,[22],77%

# Reference: ChEMBL document CHEMBL4382192, “Discovery of a potent dual ALK and EGFR T790M inhibitor” (Eur J Med Chem, 2017)
